The source of these data is ChEMBL document CHEMBL1165997, “Sesquiterpenoids from Inula lineariifolia inhibit nitric oxide production” (J Nat Prod, 2010).

For data set [1], the system named is RAW264.7. Put plainly: Inhibition of LPS-induced NO production in mouse RAW264.7 cells measured after 24 hrs. It counts as functional, cell-based. The essentials: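 RAW264.7 cells, harvested from 100 mm dishes, were seeded at 2 × 10^5 cells/well. They were pretreated with a range of sample concentrations for 30 min, then incubated 24 h with or without LPS at 1 µg/mL. Nitrite in the culture supernatant was measured by the Griess reaction, and IC50 was reported.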

Data set [2] concerns RAW264.7. Put plainly: Cytotoxicity against mouse RAW264.7 cells at concentration required inhibit NO synthesis by MTT assay. It counts as cell-based. A general note: Formazan colour is commonly taken as a measure of viable cells.

pIC50: −log10 of the molar value.

What is called pIC50 is −log10 of the IC50, conventionally taken in molar units. Read a low pIC50 as a high IC50. In the data set with RAW264.7 [1] (Mus musculus, RAW264.7, 24 h), `C=C1C(=O)O[C@@H]2C[C@H](C)C(CCC(C)=O)=C[C@H](O)[C@H]12` showed a pIC50 of 4.88. Also, the Activity entry in the data set with RAW264.7 [2] is on record as “Non-toxic”.
As to `C=C1C(=O)O[C@H]2C=C(CCC(C)=O)[C@H](C)C[C@H](OC(=O)CC)[C@H]12`, the pIC50 in the data set with RAW264.7 [1] (Mus musculus, RAW264.7, 24 h) is 4.88. Also, the Activity result in the data set on RAW264.7 [2] is recorded as “Non-toxic”.
In the case of `C=C1C(=O)O[C@H]2C[C@@H](C)[C@@H]3[C@@H](OC(C)=O)C[C@H](O)[C@@]3(C)C[C@H]12`, in the data set on RAW264.7 [1] (Mus musculus, RAW264.7, 24 h), the pIC50 is 6.60. Moreover, in the data set with RAW264.7 [2], the Activity entry is on record as “Non-toxic”.
For `C=C1C(=O)O[C@H]2C[C@@H](C)[C@H]3[C@@H](OC(C)=O)C[C@@](C)(O)[C@@]34O[C@H]4[C@H]12` the same measures were 4.58 and “Non-toxic”.
The compound `C=C1C(=O)O[C@H]2C[C@@H](C)[C@@H]3[C@@H](OC(C)=O)C[C@H](O)[C@@]3(C)[C@@H](OC(C)=O)[C@H]12` showed a pIC50 in the data set on RAW264.7 [1] (Mus musculus, RAW264.7, 24 h) of 6.96. For the same compound, the Activity entry in the data set on RAW264.7 [2] is reported as “Non-toxic”.
As for `C=C1C[C@@H]2OC(=O)C(=C)[C@H]2C[C@@H]2[C@@H]1[C@@H](OC(C)=O)C[C@@]2(C)O` (stereo in doubt; 5), the Activity entry in the data set on RAW264.7 [2] was “Non-toxic”.
Turning to `C=C1C(=O)O[C@H]2C=C(C)[C@H]3[C@@H](OC(C)=O)C[C@@](C)(O)[C@@H]3C[C@H]12` (stereo in doubt; 9) [GAILLARDIN], the pIC50 in the data set on RAW264.7 [1] (raw264.7) was 5.53.
In turn, `C=C1C(=O)O[C@H]2C=C(C)[C@@H]3CC[C@](C)(O)[C@@H]3C[C@H]12` [4-EPI-ISOINUVISCOLIDE] had a pIC50 in the data set on RAW264.7 [1] (Mus musculus, RAW264.7, 24 h) of 4.54. Moreover, in the data set on RAW264.7 [2], the Activity entry is “Non-toxic”.
For `C[C@@H]1CC[C@@H]2[C@]3(O)[C@H]1CC[C@@]3(C)C[C@@]2(C)C(=O)O` [BRITANLIN C] the same measures were 4.64 and “Non-toxic”.
In turn, `C[C@@H]1CC[C@H](O)[C@]2(O)CC[C@H](c3cc3=O)C[C@@]12C` [INEARIIFOLIANONE] gave a pIC50 in the data set on RAW264.7 [1] (Mus musculus, RAW264.7, 24 h) of 4.89. Moreover, in the data set on RAW264.7 [2], the Activity entry was “Non-toxic”.
In the data set with RAW264.7 [1] (Mus musculus, RAW264.7, 24 h), `N=C(N)NN` [PIMAGEDINE] showed a pIC50 of 5.57.
In turn, `C=C1C(=O)O[C@H]2C[C@@H](C)[C@@H]3CC[C@H](O)[C@@]3(C)C[C@H]12` [PSEUDOGUAIANOLIDE] gave a pIC50 in the data set on RAW264.7 [1] (Mus musculus, RAW264.7, 24 h) of 7.00. In addition, the Activity result with RAW264.7 [2] is “Non-toxic”.
`C=C1C(=O)O[C@@H]2C[C@H](C)C(CCC(C)=O)=CC[C@H]12` [TOMENTOSIN]: the pIC50 in the data set with RAW264.7 [1] (Mus musculus, RAW264.7, 24 h) was 5.04. Besides, the Activity entry in the data set on RAW264.7 [2] is “Non-toxic”.
`C=C1C(=O)O[C@H]2C[C@H](C)[C@@H]3CC(=O)C(C)=C3C[C@H]12` [XERANTOLIDE]: the negative logarithm of the IC50 (pIC50) in the data set with RAW264.7 [1] (Mus musculus, RAW264.7, 24 h) is 4.45. Further, the Activity entry in the data set with RAW264.7 [2] is on record as “Non-toxic”.
